From ChEMBL document CHEMBL1152370, “N-(4-Fluorobenzyl)-3-hydroxy-9,9-dimethyl-4-oxo-6,7,8,9-tetrahydro-4H-pyrazino[1,2-a]pyrimidine-2-carboxamides a novel class of potent HIV-1 integrase inhibitors” (Bioorg Med Chem Lett, 2009)

Key:
[1] = system: Human immunodeficiency virus 1; experiment: Antiviral activity against HIV1 3B infected in human MT4 cells assessed as inhibition of viral spread in presence of 10% heat inactivated fetal bovine serum; format: functional; conditions: Human immunodeficiency virus 1, 3B, read-out: CIC95
Summary of the method: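 Spread assay of HIV-1 IIIB infection in MT-4 human T-lymphoid cell culture with 10% heat-inactivated fetal bovine serum. The value is the 95% inhibitory concentration (CIC95) for blocking the spread of infection. SD was always ±10% of the value.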

[2] = system: Human immunodeficiency virus 1; experiment: Antiviral activity against HIV1 3B infected in human MT4 cells assessed as inhibition of viral spread in presence of 50% normal human serum; format: functional; conditions: Human immunodeficiency virus 1, 3B, read-out: CIC95
Summary of the method: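 Spread assay of HIV-1 IIIB infection in MT-4 human T-lymphoid cell culture with 50% normal human serum. The value is the CIC95, the 95% inhibitory concentration for blocking the spread of infection. SD was always ±10% of the value.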

[3] = biological target: Human immunodeficiency virus type 1 integrase (Human immunodeficiency virus 1, UniProt Q7ZJM1); experiment: Inhibition of HIV1 recombinant integrase strand transfer activity treated after enzyme assembly and washing
Chain of Human immunodeficiency virus type 1 integrase (Q7ZJM1 whole entry): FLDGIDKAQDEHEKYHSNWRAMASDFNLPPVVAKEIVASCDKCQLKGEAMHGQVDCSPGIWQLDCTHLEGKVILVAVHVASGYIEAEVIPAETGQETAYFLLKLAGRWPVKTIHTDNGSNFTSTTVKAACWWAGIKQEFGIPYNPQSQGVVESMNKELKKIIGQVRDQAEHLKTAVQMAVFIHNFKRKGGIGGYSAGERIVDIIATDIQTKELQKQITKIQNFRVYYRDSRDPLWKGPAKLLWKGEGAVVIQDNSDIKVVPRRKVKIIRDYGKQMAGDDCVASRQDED

[4] = Plasma clearance in rat; format: ADME, organism-based
[5] = Bioavailability in rat; format: ADME, organism-based; conditions: in vivo

Row | SMILES | IC95 [1] [µM] | IC95 [2] [µM] | IC50 [3] [µM] | clearance [4] [mL/min/kg] | bioavailability [5] [%]
1 | CC1(C)c2nc(C(=O)NCc3ccc(F)cc3)c(O)c(=O)n2CCN1Cc1nnn[nH]1 | 0.5 | 1 | 0.002 | – | –
2 | Cn1nnc(CN2CCn3c(nc(C(=O)NCc4ccc(F)cc4)c(O)c3=O)C2(C)C)n1 | 0.007 | 0.031 | 0.006 | – | –
3 | CC1(C)c2nc(C(=O)NCc3ccc(F)cc3)c(O)c(=O)n2CCN1CCN1CCOCC1 | 0.5 | 1 | 0.003 | – | –
4 | CCNC(=O)N1CCn2c(nc(C(=O)NCc3ccc(F)cc3)c(O)c2=O)C1(C)C | 0.5 | – | 0.015 | – | –
5 | CC1(C)NCCn2c1nc(C(=O)NCc1ccc(F)cc1)c(O)c2=O | 0.125 | 0.166 | 0.016 | – | –
6 | Cn1cnc(CN2CCn3c(nc(C(=O)NCc4ccc(F)cc4)c(O)c3=O)C2(C)C)n1 | 0.031 | 0.062 | 0.025 | – | –
7 | Cc1nc(CN2CCn3c(nc(C(=O)NCc4ccc(F)cc4)c(O)c3=O)C2(C)C)no1 | 0.015 | 0.062 | 0.006 | – | –
8 | Cn1nnnc1CN1CCn2c(nc(C(=O)NCc3ccc(F)cc3)c(O)c2=O)C1(C)C | 0.015 | 0.062 | 0.005 | – | –
9 | CN(C)S(=O)(=O)N1CCn2c(nc(C(=O)NCc3ccc(F)cc3)c(O)c2=O)C1(C)C | 1 | – | 0.008 | – | –
10 | CC1(C)c2nc(C(=O)NCc3ccc(F)cc3)c(O)c(=O)n2CCN1CCc1ccccn1 | 0.25 | 1 | 0.012 | – | –
11 | CCN(CC)CCN1CCn2c(nc(C(=O)NCc3ccc(F)cc3)c(O)c2=O)C1(C)C | 0.625 | 0.625 | 0.076 | – | –
12 | CNC(=O)CN1CCn2c(nc(C(=O)NCc3ccc(F)cc3)c(O)c2=O)C1(C)C | 0.062 | 0.125 | 0.021 | – | –
13 | CN(C)C(=O)CN1CCn2c(nc(C(=O)NCc3ccc(F)cc3)c(O)c2=O)C1(C)C | 0.062 | 0.125 | 0.008 | – | –
14 | CC1(C)NC(=O)Cn2c1nc(C(=O)NCc1ccc(F)cc1)c(O)c2=O | > 1 | > 1 | 0.005 | – | –
15 | Cc1cc(CN2CCn3c(nc(C(=O)NCc4ccc(F)cc4)c(O)c3=O)C2(C)C)on1 | 0.031 | 0.125 | 0.062 | – | –
16 | Cc1noc(CN2CCn3c(nc(C(=O)NCc4ccc(F)cc4)c(O)c3=O)C2(C)C)n1 | 0.015 | 0.062 | 0.013 | – | –
17 | CC1(C)c2nc(C(=O)NCc3ccc(F)cc3)c(O)c(=O)n2CCN1Cc1ccccn1 | 0.031 | 0.125 | 0.009 | – | –
18 | Cn1ccc(CN2CCn3c(nc(C(=O)NCc4ccc(F)cc4)c(O)c3=O)C2(C)C)n1 | 0.031 | 0.125 | 0.009 | – | –
19 | CC1(C)c2nc(C(=O)NCc3ccc(F)cc3)c(O)c(=O)n2CCN1Cc1nnco1 | 0.015 | 0.062 | 0.021 | – | –
20 | Cc1nnc(CN2CCn3c(nc(C(=O)NCc4ccc(F)cc4)c(O)c3=O)C2(C)C)o1 | 0.007 | 0.062 | 0.005 | – | –
21 | CC1(C)c2nc(C(=O)NCc3ccc(F)cc3)c(O)c(=O)n2CCN1S(C)(=O)=O | 1 | – | 0.01 | – | –
22 | CN1Cn2c(nc(C(=O)NCc3ccc(F)cc3)c(O)c2=O)C1(C)C | 0.5 | 1 | 0.03 | – | –
23 | Cn1cc(CN2CCn3c(nc(C(=O)NCc4ccc(F)cc4)c(O)c3=O)C2(C)C)nn1 | 0.031 | 0.062 | 0.002 | – | –
24 | CC1(C)c2nc(C(=O)NCc3ccc(F)cc3)c(O)c(=O)n2CCN1CC(=O)N1CCCC1 | 0.031 | 0.25 | 0.007 | – | –

Row | SMILES | IC95 [1] [µM] | IC95 [2] [µM] | IC50 [3] [µM] | clearance [4] [mL/min/kg] | bioavailability [5] [%]
25 | CC1(C)c2nc(C(=O)NCc3ccc(F)cc3)c(O)c(=O)n2CCN1Cc1cn[nH]c1 | 0.062 | 1 | 0.007 | – | –
26 | CC(=O)N1CCn2c(nc(C(=O)NCc3ccc(F)cc3)c(O)c2=O)C1(C)C | 1 | – | 0.005 | – | –
27 | CC1(C)c2nc(C(=O)NCc3ccc(F)cc3)c(O)c(=O)n2CCN1Cc1cnco1 | 0.031 | 0.125 | 0.004 | – | –
28 | Cn1nccc1CN1CCn2c(nc(C(=O)NCc3ccc(F)cc3)c(O)c2=O)C1(C)C | 0.031 | 0.125 | 0.007 | – | –
29 | CC1(C)c2nc(C(=O)NCc3ccc(F)cc3)c(O)c(=O)n2CCN1CC(N)=O | 0.125 | 0.25 | 0.005 | – | –
30 | CN1CCn2c(nc(C(=O)NCc3ccc(F)cc3)c(O)c2=O)C1(C)C | 0.125 | 0.25 | 0.006 | 10 | 57
31 | CC1(C)c2nc(C(=O)NCc3ccc(F)cc3)c(O)c(=O)n2CCN1Cc1cocn1 | 0.031 | 0.093 | 0.003 | – | –
32 | CC1(C)c2nc(C(=O)NCc3ccc(F)cc3)c(O)c(=O)n2CCN1Cc1ccn[nH]1 | 0.062 | 0.25 | 0.005 | – | –
33 | CN1CCN(C(=O)CN2CCn3c(nc(C(=O)NCc4ccc(F)cc4)c(O)c3=O)C2(C)C)CC1 | 0.062 | 0.125 | 0.021 | – | –
34 | Cn1nncc1CN1CCn2c(nc(C(=O)NCc3ccc(F)cc3)c(O)c2=O)C1(C)C | 0.015 | 0.125 | 0.006 | – | –
35 | CN(C)CCN1CCn2c(nc(C(=O)NCc3ccc(F)cc3)c(O)c2=O)C1(C)C | 1.25 | 1.25 | 0.062 | – | –
36 | CC1(C)c2nc(C(=O)NCc3ccc(F)cc3)c(O)c(=O)n2CCN1Cc1cnn[nH]1 | 0.031 | 0.125 | 0.006 | – | –
37 | CC1(C)c2nc(C(=O)NCc3ccc(F)cc3)c(O)c(=O)n2CCN1Cc1cnccn1 | 0.031 | 0.125 | 0.006 | – | –
38 | CC1(C)c2nc(C(=O)NCc3ccc(F)cc3)c(O)c(=O)n2CCN1CC(=O)N1CCOCC1 | 0.062 | 0.25 | 0.007 | – | –
39 | CC1(C)NS(=O)(=O)Cn2c1nc(C(=O)NCc1ccc(F)cc1)c(O)c2=O | 5 | > 10 | 0.007 | – | –
40 | CC1(C)c2nc(C(=O)NCc3ccc(F)cc3)c(O)c(=O)n2CCN1CC(=O)O | 0.5 | 1 | 0.008 | – | –
41 | CN(C)[C@@H]1CCCn2c1nc(C(=O)NCc1ccc(F)cc1)c(O)c2=O | – | – | 0.069 | – | –
42 | CC1(C)NCCCn2c1nc(C(=O)NCc1ccc(F)cc1)c(O)c2=O | 0.5 | 0.25 | 0.02 | – | –
43 | CC1(C)c2nc(C(=O)NCc3ccc(F)cc3)c(O)c(=O)n2CCN1Cc1ccccc1 | 0.125 | 0.25 | 0.005 | – | –
44 | Cc1cnc(CN2CCn3c(nc(C(=O)NCc4ccc(F)cc4)c(O)c3=O)C2(C)C)o1 | 0.015 | 0.062 | 0.008 | – | –
45 | CC1(C)NC(=O)n2c1nc(C(=O)NCc1ccc(F)cc1)c(O)c2=O | > 1 | > 1 | 0.032 | – | –
46 | CN(C)C(=O)C(=O)N1CCn2c(nc(C(=O)NCc3ccc(F)cc3)c(O)c2=O)C1(C)C | 1 | – | 0.006 | – | –
47 | CC1(C)c2nc(C(=O)NCc3ccc(F)cc3)c(O)c(=O)n2CCN1Cc1cscn1 | 0.015 | 0.125 | 0.009 | – | –
48 | Cc1nnc(C(=O)NC(C)(C)c2nc(C(=O)NCc3ccc(F)cc3)c(O)c(=O)n2C)o1 [RALTEGRAVIR POTASSIUM] | 0.019 | 0.031 | – | – | –
